By MIC is commonly meant the least concentration at which growth counts as inhibited.

SMILES strings stand for the structures. ≈ marks a conversion by molar mass, not a printed value. Calls of active or inactive are those of the source. No cut-off for these calls is given here.

Series [1] relates to Candida albicans. The series is described as follows: Antifungal activity against itraconazole and fluconazole susceptible Candida albicans ATCC MYA-2876 after 48 hrs by broth dilution method. It is filed as functional. Particulars: for MIC: Candida albicans, ATCC MYA-2876, 48 h.
Series [2] is described as follows: Solubility of the compound in DMSO. In kind it is physicochemical.
The subject of a further series is Nakaseomyces glabratus. The series is described as follows: Antifungal activity against Candida glabrata ATCC 2001 after 48 hrs by broth dilution method. It is filed as functional, CBS 138. The settings on record: for MIC: Nakaseomyces glabratus, CBS 138, 48 h. For orientation: Broth dilution looks for growth in wells or tubes with falling amounts of substance.

Series [3] concerns Candida albicans. The series is described as follows: Antifungal activity against itraconazole and fluconazole resistant Candida albicans ATCC MYA-1237 after 48 hrs by broth dilution method. In kind it is functional. Particulars: Candida albicans, ATCC MYA-1237, 48 h. In short, it runs like this: (§1)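 CLSI M27-A3 broth microdilution with minor modifications. Overnight YPD culture grown at 35 °C, 200 rpm, adjusted to OD600 0.12, diluted in RPMI 1640 buffered to pH 7.0 with 0.165 M MOPS to a final 1–2 × 10^3 CFU/mL. Test compounds at 0.015–31.3 µg/mL, 48 h at 35 °C, DMSO <1.25%. […] Triplicate.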

The test system of a further series is Aspergillus terreus. The series is described as follows: Antifungal activity against Aspergillus terreus ATCC MYA-3633 after 48 hrs by broth dilution method. In kind it is functional. The settings on record: Aspergillus terreus, ATCC MYA-3633, 48 h. In short, it runs like this:
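Molds tested per CLSI M38-A2. Spores were harvested from sporulating PDA cultures by filtering through glass wool and counted on a hemocytometer. Serial dilutions (0.03–31.3 µg/mL) were made in RPMI 1640 buffered to pH 7.0 with 0.165 M MOPS, final inoculum 5 × 10^5 CFU/mL.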

The test system of series [4] is Candida albicans. The series is described as follows: Antifungal activity against itraconazole and fluconazole susceptible Candida albicans ATCC MYA-2310 after 48 hrs by broth dilution method. It is filed as functional. The settings on record: for MIC: Candida albicans, ATCC MYA-2310, 48 h.
Series [5] deals with Candida parapsilosis. The series is described as follows: Antifungal activity against Candida parapsilosis ATCC 22019 after 48 hrs by broth dilution method. It is filed as functional. The settings on record: for MIC: Lodderomyces parapsilosis, ATCC 22019, 48 h.
For series [6], the system named is Candida albicans. The series is described as follows: Antifungal activity against itraconazole and fluconazole resistant Candida albicans ATCC MYA-1003 after 48 hrs by broth dilution method. Particulars: Candida albicans, ATCC MYA-1003, 48 h. It is filed as functional. In short, it runs like this: as §1
The subject of series [7] is Aspergillus nidulans. Briefly: Ratio of MIC in presence of 10% FBS to MIC in absence of 10% FBS for Aspergillus nidulans ATCC 38163. It is filed as functional. In short, it runs like this:
(§2)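 MIC broth dilution run in parallel in RPMI 1640 with or without 10% fetal bovine serum against C. albicans ATCC 10231, C. parapsilosis ATCC 22019 and A. nidulans ATCC 38163.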

The test system of series [8] is Candida albicans. The series is described as follows: Antibiofilm activity against voriconazole resistant Candida albicans ATCC 64124 sessile cells incubated for 24 hrs by XTT reduction assay. In kind it is functional. Particulars: ATCC 64124, 24 h. A digest of the protocol:
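Strain B grown overnight in YPD broth at 35 °C, diluted to OD600 0.1 (~10^6 CFU/mL), then grown statically for 24 h at 37 °C to form biofilm. Washed with PBS, then drug in RPMI 1640 at 0.12–62.5 µg/mL for 24 h at 37 °C. Read-out: XTT 0.5 mg/mL with menadione 1 µM, 2 h, A490. SMIC50/SMIC80 are 50%/80% decreases versus drug-free biofilm. Duplicate.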
For orientation: Tetrazolium dyes change colour on reduction, which living cells bring about.

Series [9] has as its system Candida albicans. Briefly: Antifungal activity against Candida albicans ATCC 10231 after 48 hrs in the presence of 10% FBS by broth dilution method. It is filed as functional. Particulars: ATCC 10231, 48 h.
In the next series the test system is HEK293. Briefly: Cytotoxicity against HEK293 cells up to 31 ug/ml after 24 hrs by resazurin-based fluorescence assay. In kind it is cell-based. The settings on record: human, hek293, 24 h. A digest of the protocol:
(§3)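 Cells grown in DMEM with 10% FBS at 37 °C, 5% CO2, and seeded at 10000 (HEK-293) or 3000 (BEAS-2B, A549) per well. After 16 h, exposed 24 h to 0.13–31 µg/mL final in medium with 0.1–0.4% DMSO. Resazurin added for 6–10 h; fluorescence read at 560/590 nm and survival normalized to DMSO control after background subtraction. Triton X-100 12.5% v/v positive control; duplicate.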

Series [10] deals with Aspergillus nidulans. Briefly: Antifungal activity against Aspergillus nidulans ATCC 38163 after 48 hrs by broth dilution method. The settings on record: Aspergillus nidulans, ATCC 38163, 48 h. In kind it is functional. In short, it runs like this:
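A. nidulans run per CLSI M38-A2. PDA spores were filtered through glass wool and counted by hemocytometer. Test range 0.03–31.3 µg/mL in MOPS-buffered RPMI 1640 (pH 7.0), final 5 × 10^5 CFU/mL.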

In series [11] the test system is Candida albicans. Briefly: Antifungal activity against Candida albicans ATCC 10231 after 48 hrs by broth dilution method. In kind it is functional. The settings on record: ATCC 10231, 48 h.
For a further series, the system named is Pichia kudriavzevii. Briefly: Antifungal activity against Candida krusei ATCC 6258 after 48 hrs by broth dilution method. In kind it is functional. The settings on record: for MIC: Pichia kudriavzevii, ATCC 6258, 48 h. A digest of the protocol: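 Yeasts tested per CLSI M27-A3 with minor changes. An overnight YPD culture (35 °C, 200 rpm) was adjusted to OD600 0.12 and diluted in MOPS-buffered RPMI 1640 (pH 7.0) to a final 1–2 × 10^3 CFU/mL. Compounds 0.015–31.3 µg/mL, DMSO <1.25%.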

A further series relates to BEAS-2B. Briefly: Cytotoxicity against human BEAS2B cells up to 31 ug/ml after 24 hrs by resazurin-based fluorescence assay. It is filed as cell-based. In short, it runs like this: as §3
(The colour change of resazurin is a common sign of viable cells or microbes.)

Series [12] relates to Candida parapsilosis. Briefly: Ratio of MIC in presence of 10% FBS to MIC in absence of 10% FBS for Candida parapsilosis ATCC 22019. In kind it is functional. A digest of the protocol:
as §2

Series [13] in a line: Aqueous solubility of the compound. It is filed as physicochemical. Particulars: buffer.
The test system of another series is A549. Briefly: Cytotoxicity against human A549 cells up to 31 ug/ml after 24 hrs by resazurin-based fluorescence assay. Particulars: a549, 24 h. In kind it is cell-based. In short, it runs like this:
as §3

A further series deals with Aspergillus flavus. Briefly: Antifungal activity against Aspergillus flavus ATCC MYA-3631 after 48 hrs by broth dilution method. The settings on record: ATCC MYA-3631, 48 h. It is filed as functional.
In series [14] the test system is Candida albicans. The series is described as follows: Ratio of MIC in presence of 10% FBS to MIC in absence of 10% FBS for Candida albicans ATCC 10231. It is filed as functional. A digest of the protocol:
as §2

For series [15], the system named is Candida albicans. Briefly: Antifungal activity against Candida albicans ATCC 64124 after 48 hrs by broth dilution method. In kind it is functional. Particulars: for MIC: Candida albicans, ATCC 64124, 48 h. A digest of the protocol: as §1
In series [16] the test system is Candida albicans. Briefly: Antifungal activity against itraconazole and fluconazole resistant Candida albicans ATCC 90819 after 48 hrs by broth dilution method. The settings on record: for MIC: Candida albicans, ATCC 90819, 48 h. In kind it is functional. A digest of the protocol: as §1
Series [17] relates to Candida albicans. The series is described as follows: Ratio of MIC80 for voriconazole resistant Candida albicans ATCC 64124 sessile cells to MIC for voriconazole resistant Candida albicans ATCC 64124. It is filed as functional.
Series [18] deals with Candida albicans. Briefly: Inhibition of 14alpha-demethylase in Candida albicans ATCC 10231 assessed as ergosterol levels at […] by GC-MS analysis. More on the design: scale not given: the % may be the effect or the level left.
Series [19] has as its system Candida albicans. The series is described as follows: Antifungal activity against Candida albicans ATCC 10231 at 7.8 ug/mL incubated for 1 hr by propidium iodide staining-based fluorescence microscopic method. In kind it is functional. In short, it runs like this:
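C. albicans ATCC 10231 grown overnight in YPD broth at 35 °C with shaking at 200 rpm, then transferred to RPMI 1640. Cells were exposed to drug and stained with propidium iodide, which enters only cells with compromised membranes. Uptake was judged by fluorescence microscopy against an untreated control.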

Series [20] concerns Candida albicans. Briefly: Inhibition of 14alpha-demethylase in Candida albicans ATCC 10231 assessed as 14alpha-methyl ergosta-8,24(28)-dien-3beta,6alpha-diol levels at […] by GC-MS analysis. Set-up: scale not given: the % may be the effect or the level left.

Consider `CCCCCCCCCCCCN1CCNCC1`, for which the MIC with Candida albicans [1] came to 15.3 µM (≈ 3.89 µg/mL); in the series on Nakaseomyces glabratus it was 7.7 µM (≈ 1.96 µg/mL); in the series with Candida albicans [3] it was 15.3 µM (≈ 3.89 µg/mL); in the series on Aspergillus terreus, 30.7 µM (≈ 7.81 µg/mL); against Candida albicans [4], 15.3 µM (≈ 3.89 µg/mL); with Candida parapsilosis [5], 7.7 µM (≈ 1.96 µg/mL). In addition, the MIC was determined as 15.3 µM (≈ 3.89 µg/mL) in the series on Candida albicans [6]; 3.9 µg/mL in the series with Candida albicans [9]; 7.7 µM (≈ 1.96 µg/mL) with Aspergillus nidulans [10]; 7.7 µM (≈ 1.96 µg/mL) against Candida albicans [11]; 7.7 µM (≈ 1.96 µg/mL) in the series on Pichia kudriavzevii; 15.3 µM (≈ 3.89 µg/mL) against Aspergillus flavus. In addition, the MIC against Candida albicans [15] and against Candida albicans [16] was 30.7 µM (≈ 7.81 µg/mL) throughout. In addition, the solubility entry in [2] and in series [13] was “Soluble” throughout. Also, the Ratio in the series on Aspergillus nidulans [7] is 2 - 8; in the series on Candida parapsilosis [12], 2 - 8; in the series with Candida albicans [14], 2 - 8; with Candida albicans [17] it was 1 - 4. Besides, the MIC50 against Candida albicans [8] worked out at 7.8 µg/mL (≈ 30.7 µM). Moreover, the MIC80 with Candida albicans [8] is 31.3 µg/mL (≈ 123 µM). Also, the Activity entry with HEK293, in the series on BEAS-2B and with A549 was “Toxic” throughout.

For `OC(Cn1cncn1)(Cn1cncn1)c1ccc(F)cc1F` [FLUCONAZOLE], the “MIC=<50” value in the series on Candida albicans [1] is 50.9 µM (≈ 15.6 µg/mL); in the series with Nakaseomyces glabratus it was more than 102.2 µM; against Candida albicans [4], more than 408.1 µM; in the series with Candida parapsilosis [5], 6.4 µM (≈ 1.96 µg/mL); against Pichia kudriavzevii, more than 102.2 µM; with Candida albicans [15], more than 408.1 µM. Besides, in the series on Candida albicans [16], the “MIC=<50” value is more than 408.1 µM. The Activity in the series with Candida albicans [18] is 95.9%; in the series with Candida albicans [20], 4.1%. The solubility result in series [2] and in [13] was “Soluble” each time. Besides, the outcome with Candida albicans [19] was inactive.

With `Fc1ccc(C2(Cn3cncn3)CO2)c(F)c1` (stereo unspecified), the MIC with Candida albicans [1], in the series with Nakaseomyces glabratus, against Candida albicans [3], in the series with Aspergillus terreus, in the series on Candida albicans [4] and with Candida parapsilosis [5] was more than 132 µM in each case. Besides, the MIC with Candida albicans [6], against Aspergillus nidulans [10], against Candida albicans [11], against Pichia kudriavzevii, against Aspergillus flavus and in the series on Candida albicans [15] was more than 132 µM throughout. In the series with Candida albicans [16], this molecule showed a minimal inhibitory concentration (MIC) of more than 132 µM.

As to `CCCCCCCCCN1CCNCC1`, the MIC against Candida albicans [1] is more than 147 µM; against Nakaseomyces glabratus it was 147 µM (≈ 31.3 µg/mL); against Candida albicans [3], 147 µM (≈ 31.3 µg/mL); against Aspergillus terreus, more than 147 µM; in the series on Candida albicans [4], 147 µM (≈ 31.3 µg/mL); in the series on Candida parapsilosis [5], more than 147 µM. In addition, the MIC in the series with Candida albicans [6] was more than 147 µM; in the series with Aspergillus nidulans [10], more than 147 µM; in the series on Candida albicans [11] it was 147 µM (≈ 31.3 µg/mL); in the series on Pichia kudriavzevii it was 147 µM (≈ 31.3 µg/mL); in the series with Aspergillus flavus it was 147 µM (≈ 31.3 µg/mL); against Candida albicans [15], more than 147 µM. In addition, the MIC with Candida albicans [16] is 147 µM (≈ 31.3 µg/mL).

As for `CCCCCCCCN1CCNCC1`, the MIC in the series with Candida albicans [1], against Nakaseomyces glabratus, in the series with Candida albicans [3], in the series with Aspergillus terreus, in the series on Candida albicans [4] and with Candida parapsilosis [5] was more than 158 µM in each case. The MIC with Candida albicans [6], against Aspergillus nidulans [10], with Candida albicans [11], with Pichia kudriavzevii, with Aspergillus flavus and against Candida albicans [15] was more than 158 µM in each case. The molecule further gave an MIC in the series on Candida albicans [16] of more than 158 µM.

Values taken from ChEMBL document CHEMBL4024783, “Alkylated Piperazines and Piperazine-Azole Hybrids as Antifungal Agents” (J Med Chem, 2018).
